In the library only some 3.5% were active in any assay of this set; here they are far more common.
RGS4 pot: RGS4 potentiators or activators, primary screen, cell-based, HEK293 M3R inducible RGS4, calcium flux; hit rate 0.92% among 310,000; carbachol calcium flux Fluo4; stronger effect = lower value; AID 463111, 2010; B-score at 10 µM;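 active means B-score of the integrated calcium signal more than 4 SD below the library mean, with starting fluorescence not abnormally high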;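 further: negative B-score means reduced calcium response which marks RGS4 activation or potentiation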
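Also added: carbachol at ECmax as muscarinic agonist stimulus; Assay system: HEK293 cells with stable M3R and inducible RGS4; Timing: overnight RGS4 induction, 30 min dye load 37 °C, 20 min compound RT; Measured by: Fluo4-AM (2 µM) calcium-flux fluorescence, kinetic read.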
MrgX1 allo act: positive allosteric modulators of MrgX1, primary screen, HEK293 cells, Fluo-4 calcium flux | Mas-related G-protein coupled receptor member X1 (Homo sapiens), Q96LB2 | hit rate 0.63% among 310,000 | AID 588675, 2011 | FDSS; stronger effect = higher value | B-score at 10 µM;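 active means plate-corrected calcium response at least 3 library SD above typical, normal starting fluorescence, not activating the receptor alone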;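 further: compound read alongside a low EC10 to EC30 dose of BAM8-22 agonist; peak minus trough fluorescence over baseline measured at the second addition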
Target sequence (Q96LB2 whole entry, looked up): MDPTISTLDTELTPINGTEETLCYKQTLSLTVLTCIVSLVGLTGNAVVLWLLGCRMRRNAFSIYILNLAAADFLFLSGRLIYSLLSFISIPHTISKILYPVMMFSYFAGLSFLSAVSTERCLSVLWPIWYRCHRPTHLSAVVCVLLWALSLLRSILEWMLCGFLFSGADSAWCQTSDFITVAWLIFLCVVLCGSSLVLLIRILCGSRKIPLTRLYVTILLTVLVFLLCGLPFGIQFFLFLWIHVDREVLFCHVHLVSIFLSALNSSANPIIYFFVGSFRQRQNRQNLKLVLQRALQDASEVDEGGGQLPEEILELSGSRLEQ
MrgX1 agonist: agonists of human MrgX1 receptor, primary screen, HEK293 cells, Fluo-4 calcium flux; Mas-related G-protein coupled receptor member X1 (Homo sapiens), Q96LB2; B-score at 10 µM; hit rate 0.44% among 310,000; Fluo-4 calcium fluorescence, agonist mode; stronger effect = higher value; AID 588627, 2011;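 active means calcium response B-score plate-corrected fluorescence ratio at least 3 library SD, with starting fluorescence B-score inside 5 SD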
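Material – MrgX1-expressing HEK293 cells · Input – 15,000 cells seeded per well · Dosing – compound as first of three additions · Times – overnight seeding, then 1 h dark dye loading · Measured by – kinetic Fluo-4 NW fluorescence of intracellular calcium · Read-out – B-scored fluorescence response ratio · Benchmarks – positive and negative control wells on each plate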
MrgX1 antag: antagonists of human MrgX1 receptor, primary screen, HEK293 cells, Fluo-4 calcium flux. B-score at 10 µM. BAM8-22 antagonism; stronger effect = lower value. hit rate 1.3% among 310,000. Mas-related G-protein coupled receptor member X1 (Homo sapiens), Q96LB2;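 active means calcium-response B-score plate-corrected more than 3 library SD below zero, starting fluorescence within 5 deviations, no agonist response on first addition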;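 further: peak minus trough fluorescence over baseline after final BAM8-22 challenge near maximal dose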
RGS4 inh: RGS4 inhibitors, primary screen, cell-based, HEK293 M3R inducible RGS4, calcium flux. Regulator of G-protein signaling 4 (Homo sapiens), P49798. Fluo-4 calcium flux; stronger effect = higher value; triggered by carbachol at its EC20. B-score at 10 µM. hit rate 0.45% among 310,000. AID 463165, 2010;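 active means B-score, a plate-corrected calcium signal, over three deviations above library mean, with baseline fluorescence within five deviations of library mean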;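 further: RGS4 expression induced by doxycycline in cells with stable M3 receptor; B-score is computed from the integrated fluorescence ratio over baseline after carbachol; higher B-score means a larger calcium signal and so more RGS4 inhibition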
Target sequence (P49798 whole entry, looked up): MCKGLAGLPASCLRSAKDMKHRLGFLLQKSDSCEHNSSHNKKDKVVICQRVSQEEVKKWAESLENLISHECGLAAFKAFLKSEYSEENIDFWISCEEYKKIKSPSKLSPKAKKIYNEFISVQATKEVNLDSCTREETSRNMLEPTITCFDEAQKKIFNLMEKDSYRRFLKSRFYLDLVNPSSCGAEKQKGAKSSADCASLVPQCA
MrgX1 allo conf: MrgX1 positive allosteric modulators, duplicate retest, confirmation, HEK293 cells, Fluo-4 calcium flux. shares compounds with MrgX1 allo act. Fluo-4 calcium fluorescence, FDSS. activation (ratio percentage), % at 10 µM. hit rate 13% among 1,200;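 active means ratio at least 3 SD above the weak peptide control, stable starting fluorescence, no direct agonism earlier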;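 further: compound followed by low BAM8-22 agonist challenge near EC20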
HEK293 Ca flux: nonspecific calcium signal in parental HEK293, confirmation, counter-screen for MrgX1 antagonist project, parental HEK293 cells, Fluo-4 calcium flux; shares compounds with MrgX1 antag; Fluo-4 calcium fluorescence, FDSS; fluorescence ratio F(max-min)/F0 at 10 µM; hit rate 2% among 4,000;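 active means duplicate-averaged calcium fluorescence ratio at least three times the standard deviation of buffer wells, a nonspecific response in parental cells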
HEK293 Ca counter: calcium response in parental HEK293 cells, primary screen, counter-screen for MrgX1 allosteric activator project, cell-based, Fluo-4 calcium flux, duplicate; shares compounds with MrgX1 antag; hit rate 0.4% among 4,000; AID 624114, 2012; fluorescence ratio F(max-min)/F0 at 10 µM; Fluo-4 fluorescence ratio; stronger effect = higher value;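 active means calcium fluorescence ratio, averaged over duplicates, at least 3 SD of the buffer-well ratio, meaning a nonspecific response in receptor-free cells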;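 further: untransfected parental HEK293 lacking MrgX1 used as counterscreen for MrgX1 allosteric activators; fluorescence change taken during the second addition on a kinetic imager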
HEK293 Ca cntr2: calcium response in parental HEK293 cells, primary screen, counter-screen for MrgX1 agonist project, cell-based, Fluo-4 calcium flux, duplicate, agonist mode | fluorescence ratio F(max-min)/F0 at 10 µM | shares compounds with MrgX1 antag | hit rate 8.7% among 4,000 | Fluo-4 calcium fluorescence (FDSS); stronger effect = higher value | AID 624115, 2012;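 active means calcium fluorescence ratio at least three times the spread of buffer wells, meaning a non-specific response in parental cells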
Large screens that a line does not name were inactive (follow-up assays come after a bar, where shown).

Nn1c(SCC(=O)Nc2cccc(S(N)(=O)=O)c2)nnc1C1CC1	MrgX1 allo act 7.84 | MrgX1 allo conf inactive | HEK293 Ca flux inactive | HEK293 Ca counter inactive | HEK293 Ca cntr2 inactive
CC(C)N1CCc2c(sc(NC(=O)CN3C(=O)c4ccccc4C3=O)c2C(N)=O)C1	none
CC1(C)CNC(=O)CC(C)(C)N1	none
Cc1ccc(C2(C)NC(=O)N(CC(=O)NCc3ccccc3Cl)C2=O)cc1 (stereo unspecified)	none
O=[N+]([O-])c1ccc(Cl)c(S(=O)(=O)Nc2ccc(S(=O)(=O)N3CCOCC3)cc2)c1	none
CCOc1ccc(NCc2cccn2-c2nnc(N3CCC(C(=O)NCCCN4CCCCC4C)CC3)s2)cc1 (stereo unspecified)	none
COc1ccc(OC)c2sc(N(CCN(C)C)C(=O)c3cc(Cl)sc3Cl)nc12	MrgX1 allo act 21 | MrgX1 allo conf inactive | HEK293 Ca flux inactive | HEK293 Ca counter inactive | HEK293 Ca cntr2 inactive
CCOC(=O)N1CCC(NS(=O)(=O)c2ccc(C)cc2)CC1	MrgX1 allo act 8.23 | MrgX1 allo conf inactive | HEK293 Ca flux inactive | HEK293 Ca counter inactive | HEK293 Ca cntr2 inactive
O=C(O)c1c2c(nc3ccccc13)/C(=C/c1c(F)cccc1F)CCC2	MrgX1 allo act 8.2 | MrgX1 allo conf inactive | HEK293 Ca flux inactive | HEK293 Ca counter inactive | HEK293 Ca cntr2 inactive
CC(C)c1ccc(NC(=S)Nc2ccc3[nH]c(=O)[nH]c3c2)cc1	MrgX1 allo act 15 | MrgX1 allo conf inactive | HEK293 Ca flux inactive | HEK293 Ca counter inactive | HEK293 Ca cntr2 inactive
CCOC(=O)c1c(-c2cccs2)csc1NC(=O)C(C)(C)C	MrgX1 allo act 12 | MrgX1 allo conf inactive | HEK293 Ca flux inactive | HEK293 Ca counter inactive | HEK293 Ca cntr2 inactive
Cc1csc(NC(=O)c2cncc(Br)c2)n1	MrgX1 allo act 15.1 | MrgX1 allo conf inactive | HEK293 Ca flux inactive | HEK293 Ca counter inactive | HEK293 Ca cntr2 inactive
COc1ccnc(CSC(N)=Nc2ccccc2OC)c1	none
Cc1ccc(S(=O)(=O)N(CCC#N)C2CCCCC2)c2nsnc12	MrgX1 allo act 6.8 | MrgX1 allo conf inactive | HEK293 Ca flux inactive | HEK293 Ca counter inactive | HEK293 Ca cntr2 inactive
O=C(CNC(=O)c1ccc2c(c1)OCCO2)N/N=C/c1cccc(Br)c1	none
O=C(COC(=O)/C=C/c1ccc([N+](=O)[O-])cc1)NCc1ccccc1	none
NNc1nc(-c2ccccc2Cl)nc2sc3c(c12)CCCC3	MrgX1 allo act 32.2 | MrgX1 allo conf inactive | HEK293 Ca flux inactive | HEK293 Ca counter inactive | HEK293 Ca cntr2 inactive
CCOC(=O)[C@@H]1[C@H]2COc3ccc(Br)cc3[C@@H]2N2C(=O)N(c3ccc(C)cc3)C(=O)[C@]12C	none
O=S(=O)(NC1=NCCC1)c1ccc(F)cc1F	none
COc1ccccc1/C=N/NC(=O)CC(=O)NCc1ccccc1	none
CCOC(=O)c1c(CN(C)C)n(-c2ccc(C)cc2)c2cc(Br)c(O)cc12	none
COc1cc(CNCCSc2nnnn2C)cc(Br)c1OCc1ccccc1F	none
O=C(COC(=O)c1ccc(NS(=O)(=O)c2ccc(Br)s2)cc1)NC1CCCC1	MrgX1 allo act 19 | MrgX1 allo conf inactive | HEK293 Ca flux inactive | HEK293 Ca counter inactive | HEK293 Ca cntr2 inactive
CCOC(=O)CCC(=O)NNC(=O)COc1ccc(C(C)C)cc1Br	none
COc1ccccc1CN(C)CC(=O)Nc1ccccc1-c1ccccc1	MrgX1 allo act 9.99 | MrgX1 allo conf inactive | HEK293 Ca flux inactive | HEK293 Ca counter inactive | HEK293 Ca cntr2 inactive
Cc1ccc(NC(=O)C(=O)NCCOc2ccc(Cl)cc2)c(C)c1	MrgX1 allo act 9.6 | MrgX1 allo conf inactive | HEK293 Ca flux inactive | HEK293 Ca counter inactive | HEK293 Ca cntr2 inactive
Cc1ccc2oc(C(=O)N3CCCCCC3)c(C)c2c1	MrgX1 allo act 6.47 | MrgX1 allo conf inactive | HEK293 Ca flux inactive | HEK293 Ca counter inactive | HEK293 Ca cntr2 inactive
C=C(C)Cn1c(-c2ccc(OC)cc2)nc2ccccc21	MrgX1 allo act 7 | MrgX1 allo conf inactive | HEK293 Ca flux inactive | HEK293 Ca counter inactive | HEK293 Ca cntr2 inactive
CCOc1ccccc1NC(=O)Cc1coc2ccc(C)cc12	MrgX1 allo act 13.8 | MrgX1 allo conf inactive | HEK293 Ca flux inactive | HEK293 Ca counter inactive | HEK293 Ca cntr2 inactive
Nc1c(C(=O)N2CCCCCC2)oc2ccccc12	MrgX1 allo act 10 | MrgX1 allo conf inactive | HEK293 Ca flux inactive | HEK293 Ca counter inactive | HEK293 Ca cntr2 inactive
NCCNC(=O)Cn1c(=O)c2c3c(sc2n(Cc2ccccc2)c1=O)CCCC3	none
COc1ccc(CC(=O)Nc2cc(=O)n(C)c(=O)n2C)cc1OC	MrgX1 allo act 6.6 | MrgX1 allo conf inactive | HEK293 Ca flux inactive | HEK293 Ca counter inactive | HEK293 Ca cntr2 inactive
COc1ccc(OC)c(N(CC(=O)NCC2CCCO2)S(=O)(=O)c2ccccc2)c1 (stereo unspecified)	none
CCN(CC(=O)Nc1c(F)cccc1F)C(=O)c1ccc(C(F)(F)F)cc1	MrgX1 allo act 8.07 | MrgX1 allo conf inactive | HEK293 Ca flux inactive | HEK293 Ca counter inactive | HEK293 Ca cntr2 inactive
O=C(Nc1ccc(F)c(Cl)c1)N1CCCC1	MrgX1 allo act 13 | MrgX1 allo conf inactive | HEK293 Ca flux inactive | HEK293 Ca counter inactive | HEK293 Ca cntr2 inactive
COc1cc(CNn2cn[nH]c2=S)cc(Br)c1OCc1ccccc1F	MrgX1 allo act 6.47 | MrgX1 allo conf inactive | HEK293 Ca flux inactive | HEK293 Ca counter inactive | HEK293 Ca cntr2 inactive
Cc1c(N2C(=O)CSC2c2ccc([N+](=O)[O-])cc2)c(=O)n(-c2ccccc2)n1C (stereo unspecified)	none
Cc1cc(C)c(S(=O)(=O)NCCc2ccccc2)c(C)c1	MrgX1 allo act 9.71 | MrgX1 allo conf inactive | HEK293 Ca flux inactive | HEK293 Ca counter inactive | HEK293 Ca cntr2 inactive
